The source made the active and inactive calls. The calls are words filed in the database; no cut-off is given here.
Legend:
DLD-1 [1] = experiment: Induction of autophagy in human DLD-1 cells assessed as increase in Atg5 expression at 10 uM measured upto 6 hrs by Western blot analysis; type: functional, cell-based; conditions: time hrs <=6
Procedure, shortened: (§1)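 DLD-1 cells were treated with 10 μM compound or vehicle for the indicated times. Equal protein from NP-40 lysates was run on 15% SDS-PAGE and transferred to PVDF. Immunoblots for Beclin-1, Atg3, Atg5 and Atg7 were developed by chemiluminescence.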

DLD-1 [2] = experiment: Induction of apoptosis in human DLD-1 cells assessed as necrotic cells at 7.5 uM incubated for 18 hrs by Annexin V-FITC and propidium iodide staining based flow cytometry analysis (reference value: 4.1 %); type: functional
HT-29 [3] = experiment: Antiproliferative activity against human HT-29 cells assessed as reduction in cell growth at 10 uM incubated for 48 hrs by SRB assay relative to control; type: functional
Procedure, shortened: (§2)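 Early-passage cells plated at 40% confluency and left overnight, then exposed to 10 μM compound for 48 h. Growth was measured by sulforhodamine B staining, with absorbance at 510 nm. Percent growth inhibition was calculated against untreated cells.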

A549 = experiment: Antiproliferative activity against human A549 cells assessed as reduction in cell growth at 10 uM incubated for 48 hrs by SRB assay relative to control; type: functional; procedure, shortened: as §2
DLD-1 [4] = experiment: Induction of apoptosis in human DLD-1 cells assessed as increase in PARP cleavage at 5 to 7.5 uM by Western blot analysis; type: functional, cell-based; conditions: dose 5-7.5 µM
Procedure, shortened: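 DLD-1 cells were treated at 7.5 μM for 18 h and lysed in NP-40 buffer containing protease and phosphatase inhibitors. Protein was quantified by BCA, and equal amounts were run on 15% SDS-PAGE and transferred to PVDF. Cleaved PARP was probed and detected by enhanced chemiluminescence.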

NCI-H358 = experiment: Antiproliferative activity against human NCI-H358 cells assessed as reduction in cell growth at 10 uM incubated for 48 hrs by SRB assay relative to control; type: functional; procedure, shortened: as §2
DLD-1 [5] = experiment: Induction of autophagy in human DLD-1 cells assessed as vacuole formation at 7.5 uM incubated for 24 hrs by phase contrast microscopic analysis; type: functional, cell-based
Procedure, shortened: (§3)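 DLD-1 cells received vehicle, 7.5 μM compound alone, or compound plus 100 nM bafilomycin A1 pretreatment for 24 h. Cells were then examined by phase-contrast microscopy.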

DLD-1 [6] = experiment: Induction of apoptosis in human DLD-1 cells assessed as early apoptotic cells at 7.5 uM incubated for 18 hrs by Annexin V-FITC and propidium iodide staining based flow cytometry analysis (reference value: 4.95 %); type: functional
DLD-1 [7] = experiment: Induction of autophagy in human DLD-1 cells assessed as increase in Beclin expression at 10 uM measured upto 6 hrs by Western blot analysis; type: functional, cell-based; conditions: time hrs <=6; procedure, shortened: as §1
DLD-1 [8] = experiment: Antiproliferative activity against human DLD-1 cells assessed as reduction in cell growth incubated for 48 hrs by SRB assay; type: functional, cell-based; conditions: DLD-1, 48 h
Procedure, shortened: (§4)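 Colon cancer lines and CCD-18Co normal colon fibroblasts, early passage, plated at 40% confluency and incubated overnight. They were then treated with varying concentrations for 48 h. The SRB read-out was absorbance at 510 nm, and IC50 was taken as the half-maximal proliferation-inhibitory concentration.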

DLD-1 [9] = experiment: Induction of vacuole formation in human DLD-1 cells assessed as increase in cellular granularity at 7.5 uM incubated for 18 hrs by FACS analysis; type: functional, cell-based
Procedure, shortened: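 DLD-1 cells were given vehicle or 7.5 μM compound for 18 h. Cell size (forward scatter) and granularity (side scatter) were then read by flow cytometry.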

DLD-1 [10] = experiment: Induction of apoptosis in human DLD-1 cells assessed as viable cells at 7.5 uM incubated for 18 hrs by Annexin V-FITC and propidium iodide staining based flow cytometry analysis (reference value: 85.2 %); type: functional; conditions: read-out: Activity
SW-620 = experiment: Antiproliferative activity against human SW-620 cells assessed as reduction in cell growth incubated for 48 hrs by SRB assay; type: functional, cell-based; conditions: SW-620, 48 h; procedure, shortened: as §4
DLD-1 [11] = experiment: Induction of autophagy in human DLD-1 cells assessed as increase in Atg7 expression at 10 uM measured upto 6 hrs by Western blot analysis; type: functional, cell-based; conditions: time hrs <=6; procedure, shortened: as §1
DLD-1 [12] = experiment: Induction of autophagy in human DLD-1 cells assessed as increase in LC3B-I to LC3B-II conversion at 7.5 uM incubated for 18 hrs by Western blot analysis; type: functional, cell-based
Procedure, shortened: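 Vehicle or 7.5 μM compound was applied to DLD-1 cells for 18 h. Cells were lysed in NP-40 with inhibitors and equal protein was resolved on 15% SDS-PAGE and blotted to PVDF. Blots were probed for LC3A/B, with GAPDH as reference, and detected by ECL.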

CCD-18Co = experiment: Antiproliferative activity against human CCD-18Co cells assessed as reduction in cell growth incubated for 48 hrs by SRB assay; type: cell-based; procedure, shortened: as §4
DLD-1 [13] = experiment: Induction of autophagy in human DLD-1 cells assessed as reduction in cell viability at 7.5 uM incubated for 24 hrs in presence of Bafilomycin-A1 by crystal violet staining based phase contrast microscopic analysis; type: functional
DLD-1 [14] = experiment: Induction of autophagy in human DLD-1 cells assessed as increase in LC-3 punta formation at 1 to 5 uM incubated for 6 hrs by based confocal microscopy; type: functional, cell-based; conditions: dose 1-5 µM
Procedure, shortened: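 DLD-1 cells were grown overnight on coverslips and treated with vehicle or compound for 6 h. They were fixed in 4% paraformaldehyde, permeabilized with 0.1% Triton X-100 and blocked in 2% BSA. Primary antibody was applied overnight at 4°C, then fluorescent secondary for 2 h with a DAPI counterstain. LC3 puncta were imaged by confocal microscopy with a 63× oil objective.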

DLD-1 [15] = experiment: Induction of autophagy in human DLD-1 cells assessed as vacuole formation at 7.5 uM incubated for 20 hrs by MDC staining based confocal microscopy; type: functional, cell-based
Procedure, shortened: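 DLD-1 cells were incubated with drug for 20 h and then labeled with monodansylcadaverine in PBS for 20 min at 37°C in the dark. After washing, cells were imaged at once by confocal microscopy (excitation 390 nm, emission 460 nm).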

LoVo = experiment: Antiproliferative activity against human LoVo cells assessed as reduction in cell growth incubated for 48 hrs by SRB assay; type: functional, cell-based; procedure, shortened: as §4
DLD-1 [16] = experiment: Antiproliferative activity against human DLD-1 cells assessed as reduction in cell growth at 10 uM incubated for 48 hrs by SRB assay relative to control; type: functional; procedure, shortened: as §2
DLD-1 [17] = experiment: Induction of autophagy in human DLD-1 cells assessed as increase in Atg3 expression at 10 uM measured upto 6 hrs by Western blot analysis; type: functional, cell-based; conditions: time hrs <=6; procedure, shortened: as §1
DLD-1 [18] = experiment: Induction of autophagy in human DLD-1 cells assessed as vacuole formation at 7.5 uM incubated for 24 hrs in presence of Bafilomycin-A1 by phase contrast microscopic analysis; type: functional, cell-based; procedure, shortened: as §3
MDA-MB-231 = experiment: Antiproliferative activity against human MDA-MB-231 cells assessed as reduction in cell growth at 10 uM incubated for 48 hrs by SRB assay relative to control; type: functional; procedure, shortened: as §2
DLD-1 [19] = experiment: Induction of autophagy in human DLD-1 cells assessed as reduction in cell viability at 7.5 uM incubated for 24 hrs by crystal violet staining based phase contrast microscopic analysis; type: functional
MCF7 = experiment: Antiproliferative activity against human MCF7 cells assessed as reduction in cell growth at 10 uM incubated for 48 hrs by SRB assay relative to control; type: functional; procedure, shortened: as §2
DLD-1 [20] = experiment: Induction of autophagy in human DLD-1 cells assessed as mitochondrial damage at 5 uM measured upto 6 hrs by TEM analysis; type: functional, cell-based; conditions: time hrs <=6
Procedure, shortened: (§5)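 DLD-1 cells were treated at 5 μM for 6 h, fixed in 2.5% glutaraldehyde in phosphate buffer (pH 7.4) and post-fixed in 1% OsO4. Samples were dehydrated through ethanol and embedded in Spurr resin, and ultrathin sections were stained with uranyl acetate and lead citrate. Sections were viewed by TEM at 80 kV, with at least 200 cells per set across 4 grids.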

DLD-1 [21] = experiment: Induction of autophagy in human DLD-1 cells assessed as vacuole formation at 5 uM measured upto 6 hrs by TEM analysis; type: functional, cell-based; conditions: time hrs <=6; procedure, shortened: as §5
COLO 205 = experiment: Antiproliferative activity against human COLO 205 cells assessed as reduction in cell growth incubated for 48 hrs by SRB assay; type: functional, cell-based; conditions: COLO 205, 48 h; procedure, shortened: as §4
HT-29 [22] = experiment: Antiproliferative activity against human HT-29 cells assessed as reduction in cell growth incubated for 48 hrs by SRB assay; type: functional, cell-based; conditions: HT-29, 48 h; procedure, shortened: as §4
SW48 = experiment: Antiproliferative activity against human SW48 cells assessed as reduction in cell growth incubated for 48 hrs by SRB assay; type: functional, cell-based; conditions: SW48, 48 h; procedure, shortened: as §4
DLD-1 [23] = experiment: Induction of apoptosis in human DLD-1 cells assessed as late apoptotic cells at 7.5 uM incubated for 18 hrs by Annexin V-FITC and propidium iodide staining based flow cytometry analysis (reference value: 5.7 %); type: functional
DLD-1 [24] = experiment: Induction of autophagy in human DLD-1 cells assessed as nuclear damage at 5 uM measured upto 6 hrs by TEM analysis; type: functional, cell-based; conditions: time hrs <=6; procedure, shortened: as §5

With `CCCCCCCCCCCCCC[C@H](O)[C@@H](N)Cc1ccc(OC)cc1` the Activity (DLD-1 [1]) was “Active”, the Activity (DLD-1 [2]) was 5% and the inhibition at 10 µM (HT-29 [3]) was 97.7%. For the same compound, the inhibition at 10 µM (A549) was 94.8%, the Activity (DLD-1 [4]) was “inactive” and the inhibition at 10 µM (NCI-H358) was 90.4%. The Activity (DLD-1 [5]) was “Active”, the Activity (DLD-1 [6]) was 0.46% and the Activity (DLD-1 [7]) was “Active”. For the same compound, the IC50 (DLD-1 [8]) was 4.46 µM, the Activity (DLD-1 [9]) was “Active” and the viability at 7.5 µM (DLD-1 [10]) was 93.6%. For the same compound, the IC50 (SW-620) was 1.86 µM, the Activity (DLD-1 [11]) was “Active” and the Activity (DLD-1 [12]) was “Active”. For the same compound, the IC50 (CCD-18Co) was over 10 µM, the Activity (DLD-1 [13]) was “inactive” and the Activity (DLD-1 [14]) was “Active”. For the same compound, the Activity (DLD-1 [15]) was “Active”, the IC50 (LoVo) was 3.33 µM and the inhibition at 10 µM (DLD-1 [16]) was 97.3%. For the same compound, the Activity (DLD-1 [17]) was “Active”, the Activity (DLD-1 [18]) was “inactive” and the inhibition at 10 µM (MDA-MB-231) was 96.8%. For the same compound, the Activity (DLD-1 [19]) was “Active”, the inhibition at 10 µM (MCF7) was 89.3% and the Activity (DLD-1 [20]) was “inactive”. The Activity (DLD-1 [21]) was “Active”, the IC50 (COLO 205) was 2.03 µM and the IC50 (HT-29 [22]) was 4.15 µM. The IC50 (SW48) was 3.14 µM, the Activity (DLD-1 [23]) was 0.8% and the Activity (DLD-1 [24]) was “inactive”.

Source: ChEMBL document CHEMBL4680153, “New Spisulosine Derivative promotes robust autophagic response to cancer cells” (Eur J Med Chem, 2020)
